Tests used:
[1] = Inhibition of dog kidney cortex NEP at pH 7; design: species or system Canis lupus familiaris
Sus scrofa = species: Sus scrofa; experiment: Inhibition of pig ACE
Method in brief: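 Porcine ACE; same format as the NEP assay. Substrate o-aminobenzoyl-Gly-Gly-p-nitro-Phe-Pro-OH, 10 µM final, in 50 mM Tris-Cl pH 7.4 (37 °C) with 300 mM NaCl. Stopped with 2 mM EDTA; fluorescence read-out. IC50 from dilution series.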

[2] = biological target: T1, Endothelin-converting enzyme 1 (Homo sapiens) (UniProt P42892); experiment: Inhibition of human ECE1
T1 sequence (whole entry): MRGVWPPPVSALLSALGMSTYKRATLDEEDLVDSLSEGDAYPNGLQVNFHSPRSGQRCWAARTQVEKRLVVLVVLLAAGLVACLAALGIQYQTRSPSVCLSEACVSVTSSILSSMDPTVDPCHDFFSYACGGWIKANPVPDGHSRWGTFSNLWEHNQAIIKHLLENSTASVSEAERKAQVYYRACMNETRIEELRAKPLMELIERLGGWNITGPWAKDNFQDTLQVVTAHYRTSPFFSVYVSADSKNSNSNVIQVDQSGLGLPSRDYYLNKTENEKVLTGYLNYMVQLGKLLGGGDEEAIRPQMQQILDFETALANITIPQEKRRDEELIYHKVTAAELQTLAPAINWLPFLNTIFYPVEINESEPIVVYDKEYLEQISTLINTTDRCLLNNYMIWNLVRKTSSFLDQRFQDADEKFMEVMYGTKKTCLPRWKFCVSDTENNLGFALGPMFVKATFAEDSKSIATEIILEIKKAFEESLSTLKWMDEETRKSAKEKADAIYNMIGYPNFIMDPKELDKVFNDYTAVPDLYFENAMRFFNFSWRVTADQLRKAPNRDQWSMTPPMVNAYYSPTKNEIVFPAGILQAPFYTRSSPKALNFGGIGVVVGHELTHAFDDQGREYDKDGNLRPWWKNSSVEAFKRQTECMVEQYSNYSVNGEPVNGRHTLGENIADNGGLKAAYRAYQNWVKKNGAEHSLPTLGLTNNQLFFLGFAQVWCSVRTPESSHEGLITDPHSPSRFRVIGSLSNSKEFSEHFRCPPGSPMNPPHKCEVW
Method in brief: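 Human ECE-1, run like the ACE assay (50 mM Tris-Cl pH 7.4, 300 mM NaCl, EDTA stop), with Big ET-1 as substrate. IC50 from dilution series.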

[3] = Distribution coefficient, log D in n-octanol and phosphate buffer at pH 7.4; assay type: physicochemical
[4] = Metabolic stability in human liver microsomes at 1 uM; assay type: ADME, Microsome
Method in brief: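 Human liver microsomes, 1 µM compound with 0.5 µM CYP. Reported as first-order compound disappearance half-life.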

[5] = Permeability from apical to basolateral side of the Caco-2 cell membrane at pH 7.4; assay type: ADME, cell-based; conditions: human, Caco-2, pH 7.4
Method in brief: (§1)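 Caco-2 monolayers; apparent permeability (Papp) measured with pH 7.4 in both apical and basolateral chambers.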

[6] = Inhibition of dog kidney cortex NEP at pH 7.4; design: species or system Canis lupus familiaris
Homo sapiens = species: Homo sapiens; experiment: Protein binding in human plasma at 1 ug/ml by equilibrium dialysis; conditions: read-out: PPB (converted)
[7] = Clearance in rat at 1 mg/kg, iv and 1 mg/kg, po; assay type: ADME, organism-based; conditions: in vivo
Method in brief: (§2)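 Male CD rats, jugular vein cannulated under general anaesthesia; dosed 1 mg/kg iv (tail vein) and po (gavage). Serial 0.2 ml blood samples taken from the cannula into heparin, centrifuged to plasma, stabilised with 0.01 parts 85% phosphoric acid, frozen. Plasma levels measured by LC–MS–MS after C18 solid-phase extraction, with internal standard.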

[8] = Volume of distribution in rat at 1 mg/kg, iv and 1 mg/kg, po; assay type: ADME, organism-based; conditions: in vivo, read-out: Vdss; method in brief: as §2
[9] = Half life in rat at 1 mg/kg, iv and 1 mg/kg, po; assay type: ADME, organism-based; conditions: in vivo; method in brief: as §2
[10] = Fraction unbound ligand in rat at 1 mg/kg, iv and 1 mg/kg, po; assay type: ADME, organism-based; conditions: in vivo
Method in brief: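 Fraction unbound in rat plasma measured at 1 µg/ml by equilibrium dialysis against isotonic Krebs–Ringer bicarbonate buffer, pH 7.4.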

[11] = Permeability from basolateral to apical side of the Caco-2 cell membrane at pH 7.4; assay type: ADME, cell-based; conditions: human, Caco-2, pH 7.4; method in brief: as §1
Neprilysin [12] = biological target: T2, Neprilysin (Rattus norvegicus, UniProt P07861); experiment: Inhibition of rat NEP
T2 sequence (P07861 whole entry): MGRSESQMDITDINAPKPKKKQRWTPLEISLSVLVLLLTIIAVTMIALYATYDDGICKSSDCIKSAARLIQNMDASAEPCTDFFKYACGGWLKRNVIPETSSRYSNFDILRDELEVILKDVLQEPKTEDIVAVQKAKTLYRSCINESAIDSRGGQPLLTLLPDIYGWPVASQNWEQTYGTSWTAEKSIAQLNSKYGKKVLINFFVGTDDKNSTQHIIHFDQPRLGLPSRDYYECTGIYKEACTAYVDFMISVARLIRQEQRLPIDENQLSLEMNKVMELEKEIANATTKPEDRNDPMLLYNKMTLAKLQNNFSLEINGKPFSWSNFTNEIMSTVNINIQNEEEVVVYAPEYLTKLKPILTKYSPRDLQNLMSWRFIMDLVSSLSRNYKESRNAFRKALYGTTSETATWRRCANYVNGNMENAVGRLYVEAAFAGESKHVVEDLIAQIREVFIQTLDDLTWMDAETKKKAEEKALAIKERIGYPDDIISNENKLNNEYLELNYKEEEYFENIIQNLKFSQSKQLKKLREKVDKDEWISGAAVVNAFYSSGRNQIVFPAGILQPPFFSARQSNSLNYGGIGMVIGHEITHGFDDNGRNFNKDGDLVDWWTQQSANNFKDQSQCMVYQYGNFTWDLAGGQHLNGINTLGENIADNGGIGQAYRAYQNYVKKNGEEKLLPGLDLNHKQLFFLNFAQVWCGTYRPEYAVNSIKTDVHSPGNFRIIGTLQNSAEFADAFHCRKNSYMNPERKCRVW
Method in brief: (§3)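 Fluorogenic assay with Abz-D-Arg-Arg-Leu-EDDnp as substrate (solution at 50 µM before mixing). Inhibitor is pre-mixed with substrate, and enzyme is added, diluted so that conversion stays at or below ~10% in 1 h. Incubation runs 1 h at 37 °C with shaking in Tris–Cl, then is stopped with phosphoramidon. Read-out is Ex320/Em420. Each IC50 uses a 10-point half-log series in duplicate.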

Neprilysin [13] = biological target: T3, Neprilysin (Oryctolagus cuniculus, UniProt P08049); experiment: Inhibition of rabbit NEP; method in brief: as §3
T3 sequence (P08049 whole entry): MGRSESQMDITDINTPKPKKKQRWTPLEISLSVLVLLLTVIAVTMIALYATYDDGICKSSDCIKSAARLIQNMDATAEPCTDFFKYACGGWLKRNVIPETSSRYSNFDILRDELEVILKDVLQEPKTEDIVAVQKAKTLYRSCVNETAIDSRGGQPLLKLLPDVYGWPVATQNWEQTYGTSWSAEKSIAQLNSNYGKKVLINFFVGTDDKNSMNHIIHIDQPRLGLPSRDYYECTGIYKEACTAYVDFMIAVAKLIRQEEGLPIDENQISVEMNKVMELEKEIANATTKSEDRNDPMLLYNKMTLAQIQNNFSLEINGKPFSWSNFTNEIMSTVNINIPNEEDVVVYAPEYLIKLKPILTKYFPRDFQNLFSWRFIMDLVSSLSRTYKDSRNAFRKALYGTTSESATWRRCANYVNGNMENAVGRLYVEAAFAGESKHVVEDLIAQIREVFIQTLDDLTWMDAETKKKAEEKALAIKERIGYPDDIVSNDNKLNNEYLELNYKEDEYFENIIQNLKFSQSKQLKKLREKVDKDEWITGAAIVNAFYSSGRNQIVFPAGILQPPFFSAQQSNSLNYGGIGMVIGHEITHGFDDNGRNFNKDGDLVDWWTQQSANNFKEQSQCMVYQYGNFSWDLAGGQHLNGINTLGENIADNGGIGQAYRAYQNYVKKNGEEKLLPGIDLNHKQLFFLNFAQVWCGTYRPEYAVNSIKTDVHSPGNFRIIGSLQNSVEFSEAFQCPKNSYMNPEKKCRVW

[14] = Oral bioavailability in rat at 1 mg/kg, iv and 1 mg/kg, po; assay type: ADME, organism-based; conditions: in vivo; method in brief: as §2
[15] = Tmax in rat at 1 mg/kg, iv and 1 mg/kg, po; assay type: ADME, organism-based; conditions: in vivo; method in brief: as §2

| Compound | IC50 [1] | Activity (Sus scrofa) | also measured |
| --- | --- | --- | --- |
| COCCC(CC1(C(=O)N[C@@H]2C[C@H]2c2ccc(F)cc2)CCCC1)C(=O)O (relative stereo) | 40 nM | > 3 µM | – |
| COCCC(CC1(C(=O)Nc2nnc(Cc3ccccc3)s2)CCCC1)C(=O)O (stereo not drawn) | 5 nM | > 3 µM | – |
| COCC(CC1(C(=O)N[C@H]2C[C@@H]2c2ccccc2)CCCC1)C(=O)O (relative stereo) | 65 nM | > 3 µM | – |
| COCC(CC1(C(=O)N[C@H]2C[C@@H]2c2ccc(Cl)cc2)CCCC1)C(=O)O (relative stereo) | 20 nM | > 3 µM | – |
| CCCCCCCNC(=O)C1(CC(CCOC)C(=O)O)CCCC1 (stereo not drawn) | 8 nM | > 3 µM | – |
| COCCC(CC1(C(=O)N[C@H]2C[C@@H]2c2ccc(Cl)cc2)CCCC1)C(=O)O (relative stereo) | 21 nM | > 3 µM | – |
| CCC[C@H](CC1(C(=O)Nc2nnc(CC)s2)CCCC1)C(=O)O | 23.7 nM | > 3 µM | Activity [2]: > 3 µM; logD [3]: 0.5; half-life at 1 µM [4]: > 2 h; Papp A→B [5]: 9 ×10⁻⁶ cm/s; clearance [7]: 3 mL/min/kg; Vd [8]: 0.44 L/kg; half-life [9]: 1.7 h; Fu [10]: 0.106 |
| CCCC(CC1(C(=O)Nc2nnc(CC)s2)CCCC1)C(=O)O (stereo not drawn) | 60 nM | > 3 µM | – |
| CCCCC[C@@H]1C[C@H]1NC(=O)C1(CC(CCOC)C(=O)O)CCCC1 (relative stereo) | 10 nM | > 3 µM | – |
| COCCC(CC1(C(=O)NC2(CO)Cc3ccccc3C2)CCCC1)C(=O)O (stereo not drawn) | 11 nM | > 3 µM | – |
| CCCC(CC1(C(=O)N[C@H]2C[C@@H]2c2ccccc2)CCCC1)C(=O)O (relative stereo) | 160 nM | > 3 µM | – |
| COCCC(CC1(C(=O)NC(C)Cc2ccccc2)CCCC1)C(=O)O (stereo not drawn) | 426 nM | > 3 µM | – |
| COCCC(CC1(C(=O)N[C@H]2C[C@@H]2c2ccccc2)CCCC1)C(=O)O (relative stereo) | 100 nM | > 3 µM | – |
| COCC[C@H](CC1(C(=O)NC2(CO)Cc3ccccc3C2)CCCC1)C(=O)O | 5.4 nM | > 3 µM | Activity [2]: > 3 µM; logD [3]: -0.2; half-life at 1 µM [4]: > 2 h; Papp A→B [5]: 1 ×10⁻⁶ cm/s; Papp B→A [11]: 2.5 ×10⁻⁶ cm/s; IC50 [6]: 14.2 nM; clearance [7]: 18 mL/min/kg; Vd [8]: 7.5 L/kg; half-life [9]: 4.8 h; fraction unbound [10]: 0.088; bioavailability [14]: 109%; Tmax [15]: < 1 h; fraction unbound at 1 ug/ml (Homo sapiens): 0.228 |

The next lines start with results.

| IC50 [1] | Activity (Sus scrofa) | Compound | also measured |
| --- | --- | --- | --- |
| 8 nM | > 3 µM | COCC[C@H](CC1(C(=O)N[C@@H]2C[C@H]2c2ccc(OC)cc2)CCCC1)C(=O)O | Activity [2]: > 3 µM; logD [3]: 0.3; half-life at 1 µM [4]: > 2 h; Papp A→B [5]: 7 ×10⁻⁶ cm/s; IC50 [6]: 5.7 nM; fraction unbound at 1 ug/ml (Homo sapiens): 0.032 |
| 500 nM | > 3 µM | COCCC(CC1(C(=O)NCCc2ccccc2)CCCC1)C(=O)O (stereo not drawn) | – |
| 8 nM | > 3 µM | COCCC(CC1(C(=O)N[C@@H]2C[C@H]2c2ccc(OC)cc2)CCCC1)C(=O)O (relative stereo) | – |
| 0.9 nM | > 3 µM | COCC[C@H](CC1(C(=O)NCCCc2ccc(Cl)cc2)CCCC1)C(=O)O | Activity [2]: > 3 µM; logD [3]: 1; half-life at 1 µM [4]: > 2 h; Papp A→B [5]: 12 ×10⁻⁶ cm/s; Papp B→A [11]: 14 ×10⁻⁶ cm/s; IC50 (Neprilysin [12]): 0.6 nM; IC50 (Neprilysin [13]): 0.8 nM; IC50 [6]: 3.8 nM; clearance [7]: 3.5 mL/min/kg; Vd [8]: 0.6 L/kg; half-life [9]: 1.9 h; fraction unbound [10]: 0.083; bioavailability [14]: 70% |
| 2 nM | > 3 µM | COCCC(CC1(C(=O)NCCCc2ccc(Cl)cc2)CCCC1)C(=O)O (stereo not drawn) | – |
| 369 nM | > 3 µM | COCCC(CC1(C(=O)NCCc2ccc(OC)cc2)CCCC1)C(=O)O (stereo not drawn) | – |
| 15 nM | > 3 µM | COCCC(CC1(C(=O)NCCCc2ccc(F)cc2)CCCC1)C(=O)O (stereo not drawn) | – |
| 35 nM | > 3 µM | COCCC(CC1(C(=O)NCCOc2ccc(OC)cc2)CCCC1)C(=O)O (stereo not drawn) | – |
| 35 nM | > 3 µM | COCCC(CC1(C(=O)NCCCc2ccccc2)CCCC1)C(=O)O (stereo not drawn) | – |
| 2 nM | > 3 µM | COCC[C@H](CC1(C(=O)NCCCc2ccc(F)cc2)CCCC1)C(=O)O | Activity [2]: > 3 µM; logD [3]: 0.5; half-life at 1 µM [4]: > 2 h; Papp A→B [5]: 12 ×10⁻⁶ cm/s; IC50 [6]: 8.8 nM; clearance [7]: 13 mL/min/kg; Vd [8]: 2.7 L/kg; half-life [9]: 2.4 h; fraction unbound [10]: 0.138; bioavailability [14]: 138%; fraction unbound at 1 ug/ml (Homo sapiens): 0.124 |
| 17 nM | > 3 µM | CCCCc1ccnc(NC(=O)C2(CC(CCOC)C(=O)O)CCCC2)c1 (stereo not drawn) | – |
| 2 nM | > 3 µM | COCCC(CC1(C(=O)NCCCc2ccc(OC)cc2)CCCC1)C(=O)O (stereo not drawn) | – |
